Data on nine compounds can be found in ChEMBL document CHEMBL1150354, “'Hybrid' benzofuran-benzopyran congeners as rigid analogs of hallucinogenic phenethylamines” (Bioorg Med Chem, 2008).

In test [1] the target is 5-hydroxytryptamine receptor 2A (Rattus norvegicus) (UniProt P14842). Nature of the test: Intrinsic activity at rat 5HT2A receptor expressed in mouse NIH3T3 cells assessed as stimulation of inositol phosphate accumulation relative to serotonin. The class given is functional, cell-based. The procedure, abridged: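 NIH-3T3 cells stably expressing rat 5-HT2A receptor (GF-6, 5500 fmol/mg), kept in DMEM with 300 μg/ml G-418. Read-out was stimulated radiolabeled inositol phosphate accumulation. Each plate normalized to water-stimulated wells (0%) and 10 μM serotonin (100%). EC50 and intrinsic activity given as mean (SEM) over n experiments.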
Chain of 5-hydroxytryptamine receptor 2A (Rattus norvegicus) (P14842 whole entry): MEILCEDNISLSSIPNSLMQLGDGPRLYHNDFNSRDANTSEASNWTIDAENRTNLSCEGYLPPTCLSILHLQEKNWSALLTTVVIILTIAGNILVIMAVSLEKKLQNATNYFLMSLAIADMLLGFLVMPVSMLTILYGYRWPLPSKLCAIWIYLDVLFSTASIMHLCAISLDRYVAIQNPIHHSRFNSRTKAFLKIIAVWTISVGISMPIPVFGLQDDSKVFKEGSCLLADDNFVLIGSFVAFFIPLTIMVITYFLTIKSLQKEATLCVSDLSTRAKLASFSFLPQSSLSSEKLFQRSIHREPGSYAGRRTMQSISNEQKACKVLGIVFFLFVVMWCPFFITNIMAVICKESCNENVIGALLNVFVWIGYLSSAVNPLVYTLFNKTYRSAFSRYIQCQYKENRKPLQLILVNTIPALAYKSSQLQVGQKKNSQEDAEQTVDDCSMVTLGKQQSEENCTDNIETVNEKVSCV

Test [2] has as its target T1, 5-hydroxytryptamine receptor 2A (Rattus norvegicus, UniProt P14842). As to the kind of experiment: Displacement of [3H]ketanserin from rat 5HT2A receptor expressed in mouse NIH3T3 cells. The class given is cell-based. Put shortly:
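Membranes came from NIH-3T3 cells stably expressing rat 5-HT2A receptor (GF-6, 5500 fmol/mg). Competition used 0.5nM [3H]-ketanserin against increasing test compound concentrations (ca. 10 pM - 10 μM). Curves were fitted to give Ki, reported as mean (SEM) over n experiments.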
For orientation: In a radioligand displacement assay an active substance lowers the binding of a labelled ligand.

Test [3] deals with T1, 5-hydroxytryptamine receptor 2A. As to the kind of experiment: Agonist activity at rat 5HT2A receptor expressed in mouse NIH3T3 cells assessed as stimulation of inositol phosphate accumulation. The class given is functional, cell-based. The procedure, abridged:
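Read-out was stimulated radiolabeled inositol phosphate accumulation. Each plate normalized to water-stimulated wells (0%) and 10 μM serotonin (100%). EC50 and intrinsic activity given as mean (SEM) over n experiments.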

For test [4], the system named is Rattus norvegicus. Nature of the test: Hallucinogenic activity in D-lysergic acid N,N-diethylamide-trained Sprague-Dawley rat assessed as disrupted behavior at 0.09 mg/kg, ip after 30 mins by two-lever drug discrimination assay. It is filed as functional. Conditions: route intraperitoneal. The procedure, abridged:
(§1)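 Male Sprague-Dawley rats (200-220 g at start) trained to discriminate LSD tartrate (186 nmol/kg; 0.08 mg/kg, ip) from saline, FR50 food reinforcement, two levers. Test drug given ip 30 min before an extinction session. A session was scored as disruption if 50 presses on one lever were not completed within 5 min. %D is the percentage of rats disrupted at each dose.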

The subject of test [5] is Rattus norvegicus. Nature of the test: Hallucinogenic activity in D-lysergic acid N,N-diethylamide-trained Sprague-Dawley rat assessed as selection of drug-appropriate lever at 0.17 mg/kg, ip after 30 mins by two-lever drug discrimination assay. The class given is functional. Particulars: route intraperitoneal. Put shortly:
(§2)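 Male Sprague-Dawley rats (200-220 g at start) trained to discriminate LSD (0.08 mg/kg ip) from saline, FR50 food-reinforced two-lever task, training to ≥85% accuracy on 8 of 10 sessions. Test drug given ip 30 min before an extinction session, ended at 50 presses on one lever. %SDL is the percentage of rats choosing the drug lever per dose. Treatments randomized.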

The subject of test [6] is Rattus norvegicus. Nature of the test: Hallucinogenic activity in D-lysergic acid N,N-diethylamide-trained Sprague-Dawley rat assessed as disrupted behavior at 0.17 mg/kg, ip after 30 mins by two-lever drug discrimination assay. Conditions: route intraperitoneal. It is filed as functional. The procedure, abridged: as §1
For test [7], the system named is Rattus norvegicus. Nature of the test: Hallucinogenic potency in ip dosed D-lysergic acid N,N-diethylamide-trained Sprague-Dawley rat after 30 mins. The class given is functional. Conditions: 0.5 h.
The test system of test [8] is Rattus norvegicus. Nature of the test: Hallucinogenic activity in D-lysergic acid N,N-diethylamide-trained Sprague-Dawley rat assessed as selection of drug-appropriate lever at 0.09 mg/kg, ip after 30 mins by two-lever drug discrimination assay. It is filed as functional. Particulars: route intraperitoneal. The procedure, abridged:
as §2

The subject of test [9] is Rattus norvegicus. Nature of the test: Hallucinogenic activity in D-lysergic acid N,N-diethylamide-trained Sprague-Dawley rat assessed as selection of drug-appropriate lever at 0.35 mg/kg, ip after 30 mins by two-lever drug discrimination assay. It is filed as functional. Conditions: route intraperitoneal. Put shortly: as §2
The subject of test [10] is Rattus norvegicus. As to the kind of experiment: Hallucinogenic activity in D-lysergic acid N,N-diethylamide-trained Sprague-Dawley rat assessed as disrupted behavior at 0.35 mg/kg, ip after 30 mins by two-lever drug discrimination assay. It is filed as functional. Particulars: route intraperitoneal. Put shortly: as §1
For test [11], the system named is Rattus norvegicus. Nature of the test: Hallucinogenic activity in D-lysergic acid N,N-diethylamide-trained Sprague-Dawley rat assessed as selection of drug-appropriate lever at 0.38 mg/kg, ip after 30 mins by two-lever drug discrimination assay. The class given is functional. Conditions: route intraperitoneal. The procedure, abridged: as §2
The subject of test [12] is Rattus norvegicus. As to the kind of experiment: Hallucinogenic activity in D-lysergic acid N,N-diethylamide-trained Sprague-Dawley rat assessed as selection of drug-appropriate lever at 0.50 mg/kg, ip after 30 mins by two-lever drug discrimination assay. The class given is functional. Conditions: dose 0.5 mg/kg; route intraperitoneal. The procedure, abridged: as §2

The subject of test [13] is Rattus norvegicus. As to the kind of experiment: Hallucinogenic activity in D-lysergic acid N,N-diethylamide-trained Sprague-Dawley rat assessed as disrupted behavior at 0.25 mg/kg, ip after 30 mins by two-lever drug discrimination assay. Particulars: route intraperitoneal. The class given is functional. The procedure, abridged: as §1
Test [14] has as its system Rattus norvegicus. As to the kind of experiment: Hallucinogenic activity in D-lysergic acid N,N-diethylamide-trained Sprague-Dawley rat assessed as disrupted behavior at 0.38 mg/kg, ip after 30 mins by two-lever drug discrimination assay. The class given is functional. Conditions: route intraperitoneal. The procedure, abridged:
as §1

Test [15] has as its system Rattus norvegicus. As to the kind of experiment: Hallucinogenic activity in D-lysergic acid N,N-diethylamide-trained Sprague-Dawley rat assessed as selection of drug-appropriate lever at 0.25 mg/kg, ip after 30 mins by two-lever drug discrimination assay. It is filed as functional. Conditions: route intraperitoneal. The procedure, abridged:
as §2

Test [16] concerns Rattus norvegicus. Nature of the test: Hallucinogenic activity in D-lysergic acid N,N-diethylamide-trained Sprague-Dawley rat assessed as disrupted behavior at 0.50 mg/kg, ip after 30 mins by two-lever drug discrimination assay. The class given is functional. Conditions: dose 0.5 mg/kg; route intraperitoneal. The procedure, abridged: as §1
Test [17] concerns Rattus norvegicus. As to the kind of experiment: Hallucinogenic activity in D-lysergic acid N,N-diethylamide-trained Sprague-Dawley rat assessed as disrupted behavior at 0.69 mg/kg, ip after 30 mins by two-lever drug discrimination assay. It is filed as functional. Particulars: route intraperitoneal. Put shortly:
as §1

Test [18] concerns Rattus norvegicus. Nature of the test: Hallucinogenic activity in D-lysergic acid N,N-diethylamide-trained Sprague-Dawley rat assessed as selection of drug-appropriate lever at 0.69 mg/kg, ip after 30 mins by two-lever drug discrimination assay. Conditions: route intraperitoneal. The class given is functional. Put shortly:
as §2

T1 sequence (P14842 whole entry): as above

Usually Ki stands for a dissociation constant, usually derived from enzyme kinetics or from competition with a known ligand. Read a low Ki as tighter binding. Take `CC(N)Cc1c2c(c(Br)c3c1OCC3)OCC2` (centres undefined): the Intrinsic activity in test [1] is 88%. In addition, the inhibitory constant (Ki) in test [2] stood at 1 nM.

What is called EC50 is the concentration at which the effect is half-maximal. For the compound `NCCc1c2c(c(Br)c3c1OCCC3)OCCC2`, the EC50 in [3] is 241 nM. For the same compound, the Intrinsic activity in [1] was determined as 61%. Besides, the Ki in test [2] came to 4.5 nM.

`CC(N)Cc1c2c(c(Br)c3c1OCC3)OCCC2` (centres undefined): the Activity in test [4] is 0%; in test [5], 54%; in test [6], 0%; in test [8], 33%; in test [9], 83%; in test [10] it was 0%. For the same compound, the EC50 in test [3] was determined as 19 nM. The Intrinsic activity in [1] was 86%. The compound also registered an ED50 in [7] of 0.38 µmol/kg. Besides, the Ki in test [2] worked out at 3.6 nM.

Take `CC(N)Cc1c2c(c(Br)c3ccoc13)OCCC2` (centres undefined): the concentration giving a half-maximal response (EC50) in test [3] was found to be 13 nM. In test [1], the Intrinsic activity came to 102%. Moreover, the Ki in [2] worked out at 1 nM.

For `NCCc1c2c(c(Br)c3c1OCCC3)OCC2`, in [3], the concentration for a half-maximal effect (EC50) stood at 146 nM. Also, in test [1], the Intrinsic activity turned out to be 64%. The same compound had an inhibitory constant (Ki) in [2] of 8.4 nM.

Turning to `CC(N)Cc1c2c(c(Br)c3c1OCCC3)OCCC2` (centres undefined), the EC50 in test [3] amounted to 258 nM. In addition, in test [1], the Intrinsic activity came to 72%. This compound also displayed an inhibition constant Ki in test [2] of 3.1 nM.

In the case of `COc1cc(CC(C)N)c(OC)cc1Br` (centres undefined) [BROLAMFETAMINE], the Activity in [11] is recorded as 50%; in [12], 89%; in [13], 46%; in test [14], 40%; in [15], 29%; in test [16], 36%. The Intrinsic activity in test [1] stood at 73%.

Consider `NCCc1c2c(c(Br)c3c1OCC3)OCCC2`, for which the half-maximal effective concentration (EC50) in test [3] worked out at 9.4 nM. Moreover, the Intrinsic activity in test [1] is 61%. The compound further gave a Ki in test [2] of 11 nM.

Turning to `CC(N)Cc1c2c(c(Br)c3c1OCCC3)OCC2` (centres undefined), the Activity was determined as 0% in test [17]; 10% in [5]; 17% in test [6]; 80% in test [18]; 41% in [9]; 0% in test [10]. Further, in test [3], the EC50 amounted to 78 nM. The Intrinsic activity in test [1] was found to be 74%. Moreover, the ED50 in [7] was 1.16 µmol/kg. This compound also displayed an inhibition constant (Ki) in test [2] of 5.3 nM.
